High-throughput results deposited in PubChem BioAssay by several laboratories.
Compounds with a hit are over-represented: about 3.8% of the library has one in this group of screens.
HSF1 inhib – HSF1 inhibitors in luciferase reporter cells, primary screen, cell-based, NIH3T3, luminescence; 300,000 tested, 0.77% active; activity change, negative = inhibition, % at 7.5 µM (by protocol); NIH3T3-HGL HSE-luciferase, MG132-induced, luminescence 8 h; hits give low values; AID 2098, 2009;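 active = more than half of replicate wells show activity change below -50%, luminescence cut by over half; inconclusive = some wells, but at most half, below -50%; inactive = no replicate well below -50%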;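 also: luciferase reports HSF-1 transcriptional activity via heat shock element; 0% = median of DMSO wells and -100% = zero luminescence signal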
NS3 helicase inh – inhibitors of HCV NS3 helicase, primary screen, biochemical, Cy5 molecular beacon fluorescence; Hepatitis C virus NS3 helicase; NS3 helicase DNA unwinding; inhibition, % at 10.9 µM; 290,000 tested, 0.56% active; AID 1800, 2009;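 active = inhibition above the mean of all tested compounds plus 3 SD, set per campaign, cut at about 35% in these data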;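 also: 0% = DMSO wells and 100% = thioflavine S control wells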
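test system = hepatitis C virus NS3 helicase domain fragment enzyme | reagent = annealed dual-labelled DNA beacon duplex, ATP-started | times = 1 h at 25 °C | detection = Cy5 fluorescence, 0 and 60 min reads | read-out basis = percent inhibition from t60/t0 fluorescence ratio | control set = DMSO and thioflavine S | replication = one well per compound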
HSF-1 act – HSF-1 activators, primary screen, NIH3T3-HGL cells, MG132 stress, luminescence, single point | NIH3T3-HGL HSF-1 luciferase reporter, 8 h; 100% = twice DMSO control signal | activation, % at 9 µM | 300,000 tested, 1.7% active | AID 504408, 2011;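 active = mean replicate activation of at least 50% with a set share of replicates each reaching 50%; inconclusive = only one of those two conditions met; inactive = mean below 50% and too few replicates reaching it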;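 also: 0% = median of the neutral control wells and 100% = twice that signal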
HSP90 inh – HSP90 inhibitors, primary screen, cell lysate, luminescence. inhibition, % at 5.6 µM. Rabbit reticulocyte lysate, luciferase refolding luminescence, 3 h. 290,000 tested, 0.91% active;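 active = inhibition above the screen-wide mean plus 3 SD, computed separately per campaign, cut at about 16% in these data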;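 also: 0% = DMSO wells and 100% = 60 µM geldanamycin wells; inhibitors lower the luminescence because luciferase stays unfolded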
Hep lipid drop – inhibitors of hepatocyte lipid droplet formation, primary screen, imaging, high-throughput imaging, BODIPY stain. AID 1656, 2009. AML12 mouse hepatocytes, oleate lipid droplets. inhibition, % at 6.5 µM. 240,000 tested, 0.4% active;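 active = lipid droplet intensity inhibited by at least 50%, with more than 500 cells counted; inconclusive = wells with under 300 cells, treated as cytotoxic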
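Material – mouse AML12 hepatocyte cell line, fixed after treatment · Compound dosing – one dose, 6.5 µM compound · Times – compound with oleate, overnight · Measured by – Image-based BODIPY and DAPI two-channel analysis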
* = called active by the depositor; ? = inconclusive; nt = no result given.

SMILES	HSF1 inhib	NS3 helicase inh	HSF-1 act	HSP90 inh	Hep lipid drop
CCOc1ccccc1N1C(=O)NC(=O)C(CCc2ccncc2)(CCc2ccncc2)C1=O	-5.1	18.7	-6.2	-0.7	38.5
O=C1NC(=O)C(CCc2ccncc2)(CCc2ccncc2)C(=O)N1Cc1ccccc1	-70.8*	0.5	-77.9	4.1	-1.7
CCn1c(O)c(/C=N/N2CCOCC2)c(=O)n(CC)c1=S	5.3	11.3	13.2	5.9	2.6
CCOc1ccc2nc(N=Nc3c(O)[nH]c(=S)[nH]c3=O)sc2c1	-12.2	7.6	-5.2	1.4	-13.9
COc1cc(/C=C(/C)[N+](=O)[O-])ccc1OCc1ccccc1Cl	116.7	-1.7	127.8*	1.0	-1.9
C[N+]1(CC2COC(c3ccco3)O2)CCCCC1 (configuration not stated)	-66.4*	10.3	-75.5	0.1	5.8
CCCN1CCCC(C(=O)c2cc(C)c(OC)c(C)c2)C1 (configuration not stated)	-7.1	4.7	-4.5	1.4	-1.0
Cc1ccc(-n2c(O)c(/C=C/C=Nc3ccccc3)c(=O)[nH]c2=O)cc1	-6.8	5.1	-4.9	3.0	27.6
S=C1NC2(CCCCC2)NC12CCCCC2	6.0	8.8	17.2	-0.3	5.1
Cn1ncc(Cl)c1C(=O)N1CCC2(CC1)OCCO2	-2.7	-2.4	-2.0	1.5	-0.8
CCOC(=O)c1ccc(N2C(=O)CC(N3CC=C(c4ccc(F)cc4)CC3)C2=O)cc1 (configuration not stated)	3.6	13.7	-15.2	-0.2	2.1
CC(C)c1ccc(NC(=O)CSc2nnc(OC(=O)N(C)C)n2C2CC2)cc1	-2.8	-3.0	-2.0	-4.1	-12.4
Cn1c(O)c(/C=C2\N=c3ccccc3=C2CCNC(=S)NC2CC2)c(=O)n(C)c1=O	2.3	-11.4	9.6	-2.6	-5.6
Cn1c2ccccc2c2cnn(CC(=O)N3CCC4(CC3)OCCO4)c(=O)c21	-56.1*	-3.1	-63.9	2.0	-15.1
Cc1ccc(N/N=C/c2c(O)n(-c3ccccc3)c(=O)[nH]c2=O)cc1	9.8	5.6	12.1	24.0*	-2.6
CC(C)n1c(=O)c(C=Nc2ccc(Cl)cc2)c(O)n(Cc2ccco2)c1=O	2.4	47.4*	12.2	2.3	23.9
CCn1c(O)c(C=Nc2ccc(N3CCOCC3)c(Br)c2)c(=O)n(CC)c1=S	-67.0*	-0.1	-72.4	-3.8	nt
CCOc1cc(C2NCc3ccccc3-n3cccc32)ccc1OC (configuration not stated)	-1.7	-24.0	3.9	-2.6	3.9
CN1CC(C(=O)c2ccc(F)cc2)C(c2c(F)cccc2Cl)C1 (configuration not stated)	38.2	-2.3	81.6*	5.3	-1.1
CCNc1nc(Cl)nc(NC(C)C)n1	-0.1	-6.9	-2.8	-6.6	-2.3
O=C1CC(N2CC=C(c3ccc(F)cc3)CC2)C(=O)N1c1ccc(F)cc1 (configuration not stated)	-70.6*	18.1	-78.0	5.2	nt
CN1C(=O)C(=Cc2c(OCc3cnc(Cl)s3)ccc3ccccc23)C(=O)N(C)C1=O	54.0	-15.1	60.9*	-0.7	1.1
COc1ccc(SCC2CN(C)CCC2c2ccc(F)cc2)cc1 (configuration not stated)	34.0	nt	67.0*	nt	nt
C#CC(CC)(CC)NC(=O)Nc1ccc(OCC)cc1	1.0	-2.2	9.0	-3.5	7.9
CN1C(=O)N(C)C(=O)C2(Cc3cc(NC(=O)c4ccc(F)cc4)ccc3N3CCCC32)C1=O (configuration not stated)	1.2	-15.1	-13.8	5.9	-11.4
SMILES	HSF1 inhib	NS3 helicase inh	HSF-1 act	HSP90 inh	Hep lipid drop
C[C@]12CC[C@H](O)CC1=CCC1C2CC[C@]2(C)C(=O)[C@H](Br)CC12 (some centres not stated)	-1.2	nt	-1.2	nt	nt
C=CCN1CCc2cccc3c2[C@H]1Cc1ccc(O)c(O)c1-3	86.8	-16.3	95.4*	0.7	-2.5
CCOP(=O)(C(NC(=O)c1ccccc1Cl)=C(Cl)Cl)c1ccccc1 (configuration not stated)	31.2	-11.0	90.3*	7.8	-16.9
CC(C)CCOC(=O)c1c(N)n(CC2CCCO2)c2nc3ccccc3nc12 (configuration not stated)	3.2	-6.4	16.3	2.4	3.6
Nc1ncnc2c1ccn2[C@@H]1O[C@H](CO)[C@@H](O)[C@H]1O	-79.0*	nt	-80.3	nt	nt
CCN1CCN(c2ccc(N)c(C)c2)CC1	-0.8	-5.1	-4.0	-4.0	-9.6
CCN(CC)P(=O)(NC(=O)c1cccn1C)N(CC)CC	-84.5*	0.1	-88.7	1.6	-10.4
CCOC(=O)C1(CCCc2ccccc2)CCN(C2CCC2)CC1	-8.9	-11.1	0.6	-1.5	-0.9
NC1=NC(=O)C(c2ccccc2)O1 (configuration not stated)	nt	-6.2	nt	0.4	-8.5
CCOc1cc2c(cc1OCC)-n1cccc1C(c1cc(C)c(OC)cc1C)NC2 (configuration not stated)	9.8	-54.6	34.8	0.3	-29.2
CC(C)OC(=O)c1c(N)n(CC2CCCO2)c2nc3ccccc3nc12 (configuration not stated)	2.4	8.0	5.6	16.2*	5.7
NC(Cc1nc2ccccc2[nH]1)c1ccc(Cl)cc1 (configuration not stated)	65.1	6.0	87.5*	0.5	-13.4
COc1cc(C=C2C(=O)NC(=O)NC2=O)ccc1OCc1ccc([N+](=O)[O-])cc1	nt	19.4	nt	0.6	2.7
CC(=O)OC(C)(C)/C=C/C(=O)C(C)(O)C1[C@H](O)C[C@@]2(C)C3CC=C4C(CC[C@@H](O)C4(C)C)[C@]3(CO)C(=O)C[C@]12C (some centres not stated)	-52.3*	2.1	-61.4	-0.4	?
CC(=O)OC(C)(C)/C=C/C(=O)[C@](C)(O)[C@H]1[C@H](O)C[C@@]2(C)[C@@H]3CC=C4[C@H](C[C@H](O)C(=O)C4(C)C)[C@]3(C)C(=O)C[C@]12C	nt	-2.4	nt	-0.4	136.6*
Cc1cc(OC(=O)N(C)C)nc(SCc2c(Cl)cccc2Cl)n1	-0.3	-9.1	0.0	6.6	-29.4
O=[N+]([O-])c1ccc(N2CCCC2)c2ccncc12	-60.5*	6.3	-68.3	-8.8	-2.7
CN1CCN(c2ccc([N+](=O)[O-])c3cccnc23)CC1	-57.0*	-0.2	-67.4	2.6	nt
COC(=O)c1ccc(CC(C(=O)c2ccccc2)N(C)C)cc1 (configuration not stated)	13.2	7.9	12.5	2.9	nt
NC(=S)c1cn(C2OC(CO)C(O)C2O)c2ncnc(N)c12 (configuration not stated)	-67.3*	-8.2	-71.2	2.7	?
COc1ccc(Cc2c(O)[nH]c(=O)[nH]c2=O)c(OC)c1	-3.5	-0.9	-12.4	-1.9	25.3
